In ChEMBL document CHEMBL1121461, “Synthesis and diuretic profile of 3-(3-amino-1,2,4-oxadiazol-5-yl)-5-chloro-2,6-pyrazinediamine, an amiloride-type diuretic” (J Med Chem, 1980) one finds Diuretic activity, Load and urine vol data, which are given here for two compounds.

Series [1] can be described thus: Compound was tested for diuretic activity in sodium content of the 3-h sample was measured by flame photometry. Type of series: ADME, Urine. On the set-up: unit not given beside the values. In short, it runs like this: (§1)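 Rats, four per group (eight in one case), given oral 50 mL/kg 0.2% NaCl load together with test agent by mouth; placed in metabolism cages, urine collected 3 h. Urine volume expressed as % of load; total Na+ and K+ (mequiv × 100) in the 3-h sample by flame photometry. Vehicle controls run alongside; significance p < 0.05, p < 0.01.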

Series [2] has as its system Rattus norvegicus. Briefly: Compound was tested for diuretic activity against peroral dose of 10 mg/kg in rat. On the set-up: dose 10 mg/kg, route oral. The class given is ADME, organism-based, Urine. As to conditions: in vivo, po. Put shortly:
(§2)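 Rats, four per dose group, given oral 0.2% NaCl load (50 mL/kg) together with test agent orally; placed in metabolism cages, urine collected 3 h. Na+ and K+ content of the 3-h sample by flame photometry; output as % of load and total mequiv × 100, compared against concurrent controls.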

Series [3] has as its system Canis familiaris. Briefly: Compound was tested for diuretic activity in urine volume in dogs at a dose of 5 mg/kg. The class given is ADME, organism-based, Canis lupus familiaris. The settings on record: dog, in vivo. On the set-up: dose 5 mg/kg. In short, it runs like this: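 Six normotensive trained dogs (10.2-17.9 kg), each given a placebo control test before each run. Oral dosing, then 100 mL normal saline injected subcutaneously. Bladder emptied by catheter at onset and 2, 4, 6 h after dosing; dogs in metabolism cages. Total urine volume recorded; Na+ and K+ of an aliquot by flame photometry.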

Series [4] concerns Rattus norvegicus. Briefly: Compound was tested for diuretic activity against peroral dose of 25 mg/kg in rat. Set-up: dose 25 mg/kg, route oral. Type of series: ADME, organism-based, Urine. The settings on record: in vivo, po. Put shortly: as §1
Series [5] is filed under the species Rattus norvegicus. Briefly: Compound was tested for diuretic activity in potassium content of the 3-h sample was measured by flame photometry in rat. As to conditions: in vivo. The class given is ADME, organism-based, Urine. Put shortly: as §2
Series [6] is filed under the species Rattus norvegicus. Briefly: Compound was tested for diuretic activity in sodium content of the 3-h sample was measured by flame photometry in rat. Type of series: ADME, organism-based, Urine. On the set-up: unit not given beside the values. As to conditions: in vivo. Put shortly: as §1
Series [7] relates to Rattus norvegicus. Briefly: Compound was tested for diuretic activity against peroral dose of 100 mg/kg in rat. Type of series: ADME, organism-based, Urine. Set-up: dose 100 mg/kg, route oral. As to conditions: in vivo, po. In short, it runs like this: as §1
In series [8] the test system is Rattus norvegicus. Briefly: Compound was tested for diuretic activity against peroral dose of 5 mg/kg in rat. As to conditions: in vivo, po. The class given is ADME, organism-based, Urine. Set-up: dose 5 mg/kg, route oral. In short, it runs like this: as §1
In series [9] the test system is Rattus norvegicus. Briefly: Compound was tested for diuretic activity against peroral dose of 50 mg/kg in rat. Type of series: ADME, organism-based, Urine. Set-up: dose 50 mg/kg, route oral. As to conditions: in vivo, po. Put shortly:
as §1

Series [10] is described as follows: Compound was tested for diuretic activity in potassium content of the 3-h sample was measured by flame photometry. The class given is ADME, Urine. Put shortly:
as §1

For series [11], the species on record is Canis familiaris. Briefly: Compound was tested for diuretic activity urine volume in dog. As to conditions: in vivo. Type of series: ADME, organism-based, Canis lupus familiaris. Put shortly:
(§3)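 Six normotensive trained dogs (10.2-17.9 kg; five for 10 mg/kg runs), oral dosing at 5 or 10 mg/kg, each preceded by placebo control test. Normal saline 100 mL given subcutaneously right after dosing. Bladder emptied by catheter at onset and 2, 4, 6 h; kept in metabolism cages; total urine volume recorded, Na+ and K+ of aliquot by flame photometry.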

Series [12] is filed under the species Canis familiaris. Briefly: Compound was tested for diuretic activity in urine volume in dog. The class given is ADME, organism-based, Canis lupus familiaris. The settings on record: in vivo. In short, it runs like this:
as §3

“And” between values parts separate entries of the source, which are not always exact repeats. Identical values can stand only once.

`Nc1noc(-c2nc(Cl)c(N)nc2N)n1`: the Diuretic activity is 23.5 and 21.2 and 40 in [1]; 1.1 and 2 and 1.8 and 1.9 and 2.1 in the series filed under Rattus norvegicus [5]; 24.7 and 33.8 and 42.7 and 41.6 in the series filed under Rattus norvegicus [6]. The Load is 88.8% and 96.9% with Rattus norvegicus [2]; 91% and 76.8% in the series with Canis familiaris [3]; 93.3% with Rattus norvegicus [4]; 100.4% with Rattus norvegicus [7]; 81.1% in the series on Rattus norvegicus [8]; 103% and 83.9% in the series on Rattus norvegicus [9].

On to `Cl.N=C(N)NC(=O)c1nc(Cl)c(N)nc1N.O.O` [AMILORIDE HYDROCHLORIDE], for which the Diuretic activity in series [1] is 33.6 and 24.9 and 27.9 and 32.9; in series [10] it was 1.1 and 1.4 and 1.7; in the series filed under Rattus norvegicus [5], 1.5 and 1.7 and 1.6 and 1.1; in the series listed under Rattus norvegicus [6] it was 38 [middle of 4 runs]. For the same compound, the Load with Rattus norvegicus [2] is 96.8%; in the series with Rattus norvegicus [4] it was 82.1%; in the series with Rattus norvegicus [7] it was 59.7%; in the series on Rattus norvegicus [8], 94%; in the series on Rattus norvegicus [9] it was 64.9% and 76.2%. The urine vol in the series listed under Canis familiaris [11] turned out to be 88.2%; in the series filed under Canis familiaris [12], 91.2%.
